Experimental data from ChEMBL document CHEMBL4513216, “Probing the Open Global Health Chemical Diversity Library for Multistage-Active Starting Points for Next-Generation Antimalarials” (ACS Infect Dis, 2020).

Assay: Toxicity liver stage against HepG2, at 10uM
Assay type: cell-based
Set-up: test concentration 10 uM, cell line HepG2-A16-CD81EGFP
Conditions: human, HepG2-A16-CD81EGFP cells; read-out: INHIBITION
Procedure, shortened: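 Uninfected HepG2-A16-CD81EGFP cells, 3 × 10^3 per well, 1536-well, plated on prespotted compound at 10 μM final, parasite-free screening media added to match infected plates; puromycin 10 μM positive, DMSO 0.5% negative; run in parallel with 48 h PbLuc assay at 37 °C, 5% CO2; viability by CellTiter-Glo luminescence, normalized to controls.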

Compound | cytotoxicity at 10 µM [%]
COCC(=O)N[C@H](C)c1onc(-c2ccc(F)cc2)c1C(=O)O | -8.15
CCN(CC)C(=O)CSc1sc2c(O)cc(=O)[nH]c2c1C(N)=O | 0.488
CCc1cnc2c(c1Nc1ccc3c(c1)OCO3)c(=O)n(C)c(=O)n2C | 9.06
Cn1cnnc1SCCCNC(=O)Nc1ncccn1 | 0.252
O=S(=O)(NCC1(O)CCOc2ccccc21)c1ccc(Cl)s1 (stereo not given) | 6.87
COc1cc(C(=O)NCCCc2ccccc2)on1 | -2.1
Cc1cc(C)c(S(=O)(=O)Nc2c(C)nc(N(C)C)nc2C)cc1C | 6.63
O=C1[C@@H]2CCN(C3CCC3)C[C@@H]2OCCN1Cc1ccncc1 | -135
CS(=O)(=O)N1Cc2nccn2CC(CN2CCCC2)C1 (stereo not given) | -111
CN(C)C(=O)COCC1CN(CC2CCOCC2)Cc2ncn(C)c21 (stereo not given) | 1.03
Cc1csc([C@H]2C[C@@H]3CCN(C(=O)c4ccnnc4)C[C@H]3O2)n1 | -1.95
Cn1cc(CN2CCC3(CCCN(C(=O)c4cnccn4)C3)C2)cn1 (stereo not given) | -131
CCOc1ccccc1C(=O)Oc1cc(=O)n2cccc(C)c2n1 | 22.1
COc1cccc(C(c2c(C)n[nH]c2O)c2c(C)n[nH]c2O)c1OC | 12.4
CCc1c(C)n(CC(C)=O)c2nc3ccccc3n2c1=O | 5.44
COc1ccccc1C(=O)Nc1c(F)c(C(=O)NC2CCCC2)nn1C | -10.8
CCS(=O)(=O)NCCCn1ncc2c(C)cccc21 | 6.8
O=C1CN([C@@H]2CC[C@@H](NS(=O)(=O)c3ccccc3)[C@H]2O)CCN1 | 7.41
CCn1ncc(S(=O)(=O)N[C@@H]2CC[C@@H](n3ccnc3)[C@@H]2O)c1C | -3.4
CCNC(=O)C1(Cc2cc(-c3ccccc3)no2)CCCN(C(C)C)C1 (stereo not given) | 1.62
O=C(c1ccc2[nH]nnc2c1)N1C[C@H](O)[C@]2(CCCO2)C1 | 3.42
CCN(Cc1cccnc1)CC1(C)Cc2c(N)nc(N)nc2O1 (stereo not given) | 0.705

Compound | cytotoxicity at 10 µM [%]
CC(C)(C)OC(=O)N[C@@H]1C[C@@H](O)CN(C(=O)c2cccc(F)c2)C[C@H]1O | 0.187
Cc1cncnc1C1CCN(CC2CC2)CC1 | -1.06
NC(=O)c1cn[nH]c1C1CCCN1C(=O)c1cnccn1 (stereo not given) | -6.17
COc1cccc(CN2CCC3(CC(Nc4ccncn4)C3)C2)c1F (stereo not given) | 1.69
Cc1cc(C)nc(Nc2cccc(C3CCCN(CCO)C3)n2)n1 (stereo not given) | -12.9
Cn1cccc1C(=O)N1CCCCC1c1[nH]ncc1S(C)(=O)=O (stereo not given) | -4.66
Cc1cccc(C(=O)N2CCCCC2c2[nH]ncc2S(C)(=O)=O)c1 (stereo not given) | -7.44
COc1nccc(C(F)(F)F)c1C(=O)O | 16
Cc1ccc(C2CSCCN2C(=O)NCc2cccnc2)cc1 (stereo not given) | 5.48
Cc1cc(N(C)C)nc(N2CCCC2c2cc(C)on2)n1 (stereo not given) | -2.38
O=C(O)c1ccn(-c2ccccc2NC(=O)c2ccccc2Cl)n1 | -161
Cc1nc(CN2CCN(CC(O)CN3CCOCC3)CC2)oc1C (stereo not given) | 5.92
O=C1NCCCCC1NC(=O)C1(c2ccccc2)CCOCC1 (stereo not given) | -14.2
O=C(NS(=O)(=O)c1cccc(C(F)(F)F)c1)c1cnsn1 | -2.98
CCOc1ccc(Cl)cc1CCNC(=O)Cn1nc(C)ccc1=O | -3.91
O=C(CCn1ccnn1)N1CCCC(n2cncn2)C1 (stereo not given) | -1.26
COC1CCN(c2ccc(F)cc2CN(C)S(C)(=O)=O)CC1 | -12.5
Fc1ccc(C2(NCc3ccccc3)CCOCC2)cc1 | -9.91
Cc1cc(NCCC(=O)NC2CCCC2)nc(-c2ccncc2)n1 | 2.25
O=C(NCCNC(=O)C1CC1)c1cnc(-c2ccccc2)nc1 | 12.3
CC(C(=O)N1CCN(Cc2ccncc2)CC1)n1cncn1 (stereo not given) | -4.73
CCN(CC)c1ncc(CNC2CCc3nc(C)nn3C2)s1 (stereo not given) | 2.78

Compound | cytotoxicity at 10 µM [%]
CC(NCc1cccc2c1OCCO2)c1cc2c(cc1Br)OCCO2 (stereo not given) | 3.6
O=S1(=O)CCC(n2cc(CNc3ccccc3Br)cn2)C1 (stereo not given) | -4.9
CC1CCN(C)c2ccccc2N1C(=O)c1ccc(=O)n(C)n1 (stereo not given) | 1.53
Cc1nnc(C(NS(=O)(=O)c2cc(F)c(C)cc2F)C(C)C)[nH]1 (stereo not given) | -5.19
O=C(CCCc1ccccn1)NCC(O)c1ccccc1Cl (stereo not given) | -9.08
O=C(Cn1nnc(-c2cc3ccccc3o2)n1)N1CCOCC1 | 7.63
Cc1cccc(N(CCC(N)=O)CC(=O)Nc2cc(Cl)ccc2Cl)c1 | 11.3
Cc1ccc(C(=O)NCCCn2cncn2)c(=O)[nH]1 | -14.4
CC(C)c1nc(/C=C/c2cnn(-c3ccc(Cl)cc3)c2)ncc1C(=O)O | -6.21
c1cnn(CCNCc2cnc(N3CCOCC3)nc2)c1 | -1.73
CC(C(=O)Nc1cccc(Cl)c1)N1CCN(Cc2ncc[nH]2)CC1 (stereo not given) | -8.64
CC(C)(NC(=O)c1ccc(-c2ccc(F)cc2)s1)C(N)=O | -4.05
CNS(=O)(=O)c1csc(C(=O)N(C)Cc2sccc2C)c1 | 16.4
O=C(NCC1(O)CCC1)c1cccc(-n2cccn2)c1 | -2.44
COc1ccc(OC)c(CN(C)c2nc3c(cnn3C)c(=O)[nH]2)c1 | 59.5
Cc1nc(CN2CCN(C(=O)COCc3ccccc3)CC2)no1 | -14.1
COC[C@@]12CCO[C@@H]1CCN(C(=O)C1CCSCC1)C2 | -104
COC[C@H]1CC[C@H]2[C@H](CCN2S(=O)(=O)c2ccccc2)O1 | -1.45
O=C(c1ccnnc1)N1C[C@H](OCC2CCOCC2)[C@H]2OCCC[C@H]21 | 3.86
Cc1nc(CN2C(=O)CC[C@H]3[C@@H]2CCN3C(=O)c2ccsc2)cs1 | 1.8
Cc1cn2c(=O)c(-c3ccnc(N4CCC[C@@H]4CO)n3)cnc2s1 | -9.52
CN1CCC(N(Cc2ccncc2)Cc2nc3c(s2)CCCC3)CC1 | -2.56

Compound | cytotoxicity at 10 µM [%]
Cc1nccn1Cc1nnc(C2CCCN(c3ncccn3)C2)n1C (stereo not given) | -3.09
COc1ccccc1Oc1ncccc1CNC(=O)CN1CCCC1=O | -4.72
CC1=C(CCN2CC[C@@H](N3CCC(O)CC3)[C@H](O)C2)C(C)(C)CCC1 | -4.42
CCn1ccnc1CN(C)c1cc(C2CCCNC2)nc(C)n1 (stereo not given) | -2.48
COc1cc(F)c(-n2cnc(CCNC(C)=O)c2)cc1F | -12.1
COC1CCCOC12CCN(C(=O)NCc1ccco1)CC2 (stereo not given) | -15.3
CSc1cccc(CN(C)C(=O)Cn2ncc(N(C)C)cc2=O)c1 | 0.0849
OC1(CNCCc2csc(-c3cccnc3)n2)CCNC1 (stereo not given) | 2.76
CCn1nc(C)c(CN(CCOC)Cc2ccccn2)c1C | 9.77
CSc1ncccc1C(=O)N(C)C(C)Cc1ccccn1 (stereo not given) | 2.28
Cc1ccc(C(=O)N2CCC3(CC2)C(=O)NCCN3C)cc1O | -0.081
CCc1c(C)sc2ncnc(N3CCN(C4CCOCC4)CC3)c12 | 8.48
Cc1ccc(CCNC(=O)CC2COCCN2S(=O)(=O)N(C)C)o1 (stereo not given) | 3.39
CSc1ccccc1CC1CCCS(=O)(=O)C1 (stereo not given) | 2.26
CCN1CCC(Cn2ccc3ccc(C(=O)OC)cc3c2=O)C1 (stereo not given) | -9.09
CC[C@@H](c1ccccc1)n1c(CN)n[nH]c1=O | -4.34
O=C(NCCc1c[nH]cn1)c1ccc(S(=O)(=O)NC2CCOC2)cc1 (stereo not given) | -1.91
Cc1ccc(F)c(OC2(C(=O)O)CCN(C(=O)c3ccccc3)CC2)c1 | 4.2
Cc1nn(C)c(C)c1-c1ccnc(N(C)Cc2noc(C(C)C)n2)n1 | 26.4
COc1ccc(CC2(CO)CCN(c3cc(C(N)=O)ccn3)CC2)cc1 | -2.41
CCCc1c(C2CCOC(C)(C)C2)nc(N)c(C#N)c1-c1cnn(C)c1 (stereo not given) | -3.22
COc1ccc(OCCN2CCCN(Cc3noc(C)n3)CC2)cc1 | -6.12

Compound | cytotoxicity at 10 µM [%]
CC(C)Oc1ccc(C(=O)N2CCCC2c2cnn(C)c2)cn1 (stereo not given) | -6.37
CN(CC(=O)Nc1ccncc1)C1CCCN(c2cccnn2)C1 (stereo not given) | -3.44
Cc1nc(C)c(C(=O)NCCn2nc3ccccn3c2=O)s1 | -2.51
CCc1nc2n(n1)CC(NCc1nc(-c3ccccn3)no1)CC2 (stereo not given) | -3.45
Cc1noc(C)c1S(=O)(=O)NC(=O)COc1ccc(C(C)C)cc1 | 2.1
Cc1cnn(CC2CCCCN2Cc2cc(C)no2)c1 (stereo not given) | -9.21
Cc1cnn(CC2CCCN2Cc2cc(C)on2)c1 (stereo not given) | -8.51
COc1cccc(CCC(=O)N2CCN(CC(C)(C)O)CC2)c1 | -8.39
CC(C)(C)c1nc(CN2CCCC(Cn3cncn3)C2)no1 (stereo not given) | -0.0792
CC(C)c1ncncc1C(=O)NCCN1CCCS1(=O)=O | -8.98
CCNc1cc2c(nn1)CCN(C(=O)c1ccnc(N(C)C)c1)C2 | -20.9
Cc1ccc(CN(C)C(=O)CN2CCOC(Cn3cncn3)C2)o1 (stereo not given) | -7.98
CCc1nc(CC(=O)N2CCN(c3cnccn3)CC2)cs1 | 1.97
CCn1c(C)nnc1CN(C)C1CCN(CCCOC)C1 (stereo not given) | 4.19
Cc1oc(-c2ccco2)nc1CC(=O)N1CCC(C(O)C(F)(F)F)CC1 (stereo not given) | -5.25
Cc1nc(NC(=O)C2(C)CN(C)CCO2)sc1C (stereo not given) | 2.44
CN1C[C@@H](C(=O)N(C)C)[C@@]2(CCc3ccccc3C(=O)N2)C1 | 1.2
CS(=O)(=O)NCc1cncc2c1CCN(C(=O)c1cccnc1)C2 | 5.12
CS(=O)(=O)N[C@H]1CCO[C@]2(CCN(C(=O)c3ccccn3)C2)C1 | -73.3
COCC1CN(Cc2csc(C)n2)Cc2nccn2C1 (stereo not given) | 3.16
Cn1ccnc1CN1CCC2(CC(=O)N(c3ccc4c(c3)OCO4)C2)C1 (stereo not given) | -79.8
CN1CC(=O)N(c2ccccc2)CC12CCN(C(=O)CC1CC1)C2 (stereo not given) | 0.972
